# Only some compounds are listed: those with a hit (about 2.9% of all), similar ones and a draw of the others.
# TRPC6 inhibitor = mouse TRPC6 channel inhibitors, primary screen, cell-based, HEK293, membrane potential dye; Short transient receptor potential channel 6 (Mus musculus), Q61143; ACh-evoked depolarization; stronger effect = lower value; B-score at 10 µM; 310,000 compounds, 1.1% hits;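 active = B-score under library mean minus 3 SD, initial fluorescence not abnormally high, positive integrated signal ratio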;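 note: B-score derived from integrated fluorescence ratio over the kinetic read; more negative B-score means stronger inhibition of depolarization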
# TRPC4 act = activators of mouse TRPC4 channel, primary screen, Fluo4 calcium, HEK293 TRPC4beta/mu-opioid cells | 310,000 compounds, 0.49% hits | Fluo4 calcium fluorescence; stronger effect = higher value | Short transient receptor potential channel 4 (Mus musculus), Q9QUQ5 | B-score at 10 µM | AID 2237, 2010;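 active = B-score above 5 SD of library B-scores, and initial fluorescence ratio not above library mean plus 5 SD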;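 note: positive B-score marks a calcium rise read as TRPC4 activation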
#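 Material: TRPC4beta and mu-opioid receptor HEK293 stable cells | Incubation: 45 min room-temperature Fluo4 loading, 110 s read | Detection: Kinetic Fluo4 calcium fluorescence | Measure: Integrated baseline-normalised fluorescence ratio, converted to per-well B score | Benchmarks: Low control buffer alone, high control maximal DAMGO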
# TRPC6 activator = mouse TRPC6 channel activators, primary screen, cell-based, HEK293, membrane potential dye. B-score at 10 µM. Short transient receptor potential channel 6 (Mus musculus), Q61143. 310,000 compounds, 0.13% hits. HEK293-TRPC6 membrane potential dye fluorescence; stronger effect = higher value. AID 2550, 2010;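 active = B-score of the integrated fluorescence ratio above library mean plus 3 SD, and starting fluorescence ratio within library mean plus 5 SD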;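 note: higher score means more depolarization so channel activation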
# Kir21 block = inhibitors of mouse Kir2.1 inward-rectifier potassium channel. Inward rectifier potassium channel 2 (Mus musculus), P35561. HEK293-Kir2.1, FluxOR thallium flux fluorescence; stronger effect = lower value. B-score at 10 µM. 310,000 compounds, 0.85% hits. AID 1672, 2009;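 active = fluorescence ratio B-score at or below minus 3 SD of library scores, with starting-brightness B-score within 2 SD, cut at about -4.2 in these data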;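 note: channel flux triggered by added potassium and thallium sulfate stimulus; B-score of peak minus minimum fluorescence over baseline after thallium stimulus; more negative B-score means stronger Kir2.1 block with less thallium influx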
# Target sequence (P35561 whole entry, looked up): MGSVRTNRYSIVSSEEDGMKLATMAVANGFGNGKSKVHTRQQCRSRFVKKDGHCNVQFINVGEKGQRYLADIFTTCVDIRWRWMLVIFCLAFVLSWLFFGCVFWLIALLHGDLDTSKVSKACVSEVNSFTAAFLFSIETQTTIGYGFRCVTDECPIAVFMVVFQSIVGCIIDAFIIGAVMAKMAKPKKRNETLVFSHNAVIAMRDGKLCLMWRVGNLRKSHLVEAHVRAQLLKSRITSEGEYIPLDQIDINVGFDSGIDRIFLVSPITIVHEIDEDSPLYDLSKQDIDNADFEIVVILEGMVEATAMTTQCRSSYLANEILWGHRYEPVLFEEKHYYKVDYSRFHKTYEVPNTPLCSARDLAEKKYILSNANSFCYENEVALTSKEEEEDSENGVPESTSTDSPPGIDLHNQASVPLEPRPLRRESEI
# TRPC4 potent = positive allosteric modulators of TRPC4, primary screen, cell-based, mouse TRPC4beta, HEK293 mu-opioid, Fluo-4 calcium | Short transient receptor potential channel 4 (Mus musculus), Q9QUQ5 | DAMGO EC20, Fluo-4 Ca2+ flux; stronger effect = higher value | B-score at 10 µM | 310,000 compounds, 0.42% hits;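 active = B-score of calcium response area above 5 SD of library B-scores, with initial fluorescence ratio within 5 SD of library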;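 note: B-score of integrated fluorescence ratio over time as area under calcium response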
# TRPC4 block = inhibitors of mouse TRPC4 channel, primary screen, Fluo4 calcium, HEK293 TRPC4beta/mu-opioid cells; Short transient receptor potential channel 4 (Mus musculus), Q9QUQ5; DAMGO-evoked Fluo4 calcium flux; stronger effect = lower value; B-score at 10 µM; 300,000 compounds, 0.39% hits; AID 2247, 2010;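 active = B-score over 3 SD under the library average, no early fluorescence shift, positive overall ratio signal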
#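 test system = HEK293 cells with stable TRPC4beta plus mu-opioid receptor expression | detection = Fluo4 Ca2+ flux fluorescence | read-out = integrated fluorescence ratio relative to baseline, converted to per-well B score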
# TRPC4 sel inh 2 = second selectivity test of TRPC6 inhibitors: effect on mouse TRPC4; HEK293 TRPC4/MOR, membrane potential dye fluorescence; channel activated by saturating DAMGO dose; shares compounds with TRPC6 inhibitor; inhibition, % at 10 µM; 920 compounds, 42% hits;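 active = compounds whose fluorescence signal differed from control wells by over 3 SD, either direction, in both duplicate plates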
# TRPC4 spec = mouse TRPC4 modulation by TRPC6 hits, confirmation, selectivity assay for TRPC6 inhibitor project, cell-based, HEK293 TRPC4/mu-opioid, membrane potential dye; shares compounds with TRPC6 inhibitor; activity change, negative = inhibition, % at 10 µM; 920 compounds, 61% hits; membrane potential fluorescence;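 active = rise or fall in signal beyond 3 SD of buffer-only wells in both replicate plates, either sign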;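 note: integrated kinetic ratio of fluorescence range over baseline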
# HEK293 MPD ctr 2-1 = nonspecific membrane potential effects, parental HEK293, confirmation, counter-screen for TRPC6 inhibitor project, cell-based, second counter screen | shares compounds with TRPC6 inhibitor | parental HEK293 membrane potential dye fluorescence; maximal acetylcholine challenge after compound addition | signal change vs control, % at 10 µM | 920 compounds, 31% hits | AID 2779, 2010;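 active = membrane potential signal moving either way by over 3 SD of the maximum-effect control, in both duplicate plates, meaning non-specific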
# HEK293 MPD ctr-1 = membrane potential modulation in parental HEK293, confirmation, counter-screen for TRPC6 inhibitor project, cell-based; shares compounds with TRPC6 inhibitor; parental HEK293 membrane potential dye fluorescence; membrane potential signal change, % at 10 µM; 920 compounds, 60% hits;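 active = membrane potential signal shifting up or down by more than 3 SD of buffer-only wells, on both duplicate plates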
# HEK293 MPD ctr-2 = parental HEK293 membrane potential modulation, confirmation, counter-screen for TRPC6 modulator project, cell-based | AID 488924, 2010 | 2,400 compounds, 51% hits | membrane potential signal change, % at 10 µM | membrane potential dye fluorescence | shares compounds with TRPC6 inhibitor;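 active = membrane potential signal moves up or down beyond 5 SD from buffer-only wells, on both duplicate plates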
# HEK293 MPD ctr 2-2 = second check of TRPC6 modulator effects in parental HEK293 cells. shares compounds with TRPC6 inhibitor. membrane potential dye fluorescence; after compound, maximal acetylcholine stimulation. inhibition, % at 10 µM. 2,400 compounds, 14% hits;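 active = membrane potential signal drops by more than 5 SD from the mean control signal, in both duplicate plates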;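 note: plate controls were acetylcholine ECmax control wells for no effect and buffer only wells for full effect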
# TRPC4 ctr mod = TRPC4 modulation by TRPC6 hit compounds, confirmation, selectivity assay for TRPC6 modulator project, cell-based, HEK293 TRPC4/mu-opioid, membrane potential dye, mouse; shares compounds with TRPC6 inhibitor; membrane potential fluorescence; percent change from control (negative = decrease, positive = increase), % at 10 µM; 2,400 compounds, 69% hits; AID 488927, 2010;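 active = membrane potential signal moved up or down beyond 5 SD of buffer control wells, in both duplicate plates, actives on both sides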;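 note: plate controls were assay buffer wells for no effect and DAMGO maximal-effect wells for full effect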
# TRPC4 ctr inh 2 = second selectivity test of TRPC6 modulators against mouse TRPC4 | shares compounds with TRPC6 inhibitor | HEK293 TRPC4/mu-opioid, membrane potential dye fluorescence; stimulated with maximal-effect DAMGO | inhibition, % at 10 µM | 2,400 compounds, 55% hits | AID 488928;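 active = drop in membrane potential signal beyond 5 SD of the control wells in both duplicate plates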;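 note: TRPC4 counter screen for TRPC6 hits run under conditions tuned for TRPC6 not TRPC4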
# TRPC6 block conf = mouse TRPC6 channel inhibitors, confirmation, HEK293 cells, membrane potential dye, duplicate | shares compounds with TRPC6 inhibitor | ACh-evoked depolarization | inhibition, % at 10 µM | 3,300 compounds, 43% hits;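 active = fluorescence ratio falls more than 5 SD below the full-stimulation control mean, in both duplicate runs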;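 note: integrated fluorescence ratio of peak minus minimum over baseline after agonist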
# TRPC6 act conf = mouse TRPC6 channel activators, confirmation, HEK293 cells, membrane potential dye, duplicate; shares compounds with TRPC6 inhibitor; HEK293-TRPC6 membrane potential dye fluorescence, FDSS; activation, % at 10 µM; 2,800 compounds, 11% hits; AID 488961, 2010;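 active = ratio signal rise beyond 5 SD above unstimulated control wells' mean, seen in both duplicate runs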;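 note: plate controls were buffer EC0 wells for no effect and acetylcholine ECmax response for full effect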
# * hit, by the source's call; i = inactive; . = no result shown.
SMILES,TRPC6 inhibitor,TRPC4 act,TRPC6 activator,Kir21 block,TRPC4 potent,TRPC4 block,HEK293 MPD ctr-2,HEK293 MPD ctr 2-2,TRPC4 ctr mod,TRPC4 ctr inh 2,TRPC6 block conf,TRPC6 act conf,others
CCOC(=O)N1CCC(NC(=O)c2cnc3n(c2=O)CCS3)CC1,i,i,i,-0.04,i,i,.,.,.,.,.,.,
CC(=O)c1sc2nsc(SCCN3CCCC3)c2c1N,-5.2*,i,i,-0.16,i,i,232%*,i,i,36%*,i,.,
CN1CCN(Cc2nc3ccccc3c(=O)n2CC#N)CC1,-6.9*,i,i,-0.29,i,i,.,.,.,.,i,i,TRPC4 sel inh 2=i;TRPC4 spec=i;HEK293 MPD ctr 2-1=i;HEK293 MPD ctr-1=i
Cc1cc(C)n(-c2nc(NCCCN(C)C)c3c4c(sc3n2)COC(C)(C)C4)n1,-7.6*,i,i,-0.32,i,i,.,.,.,.,i,i,TRPC4 sel inh 2=i;TRPC4 spec=-11%*;HEK293 MPD ctr 2-1=i;HEK293 MPD ctr-1=-188%*
Cc1ccccc1NC(=O)c1cccc(NC(=O)c2ccccc2C(=O)O)c1,i,i,i,-1.2,i,i,.,.,.,.,.,.,
CSc1nc(O)c(C(c2cccc([N+](=O)[O-])c2)c2c(O)nc(SC)[nH]c2=O)c(=O)[nH]1,i,i,i,0.38,i,i,.,.,.,.,.,.,
CC(C)(C)SCCNC(=O)COc1ccc(Cl)cc1,-5.3*,i,i,2.6,i,i,i,i,i,i,i,.,
CC1=C(CC[C@@H](C)CO)OC2CC3C4CCC5CC(O)CCC5(C)C4CC(=O)C3(C)C12 (stereo partly specified),i,i,i,0.09,i,i,.,.,.,.,.,.,
CC(Sc1ccc(Cl)cc1)C(=O)Nc1ccccc1-c1ccccc1 (stereo unspecified),i,i,i,-2.3,i,i,.,.,.,.,.,.,
COC(=O)CN1C(=O)S/C(=C/c2ccc(N3CCCCC3)o2)C1=O,i,i,13*,-2.5,i,i,162%*,i,90%*,i,i,35%*,
CCOc1cc2nc(-c3ccc(OC)c(OC)c3)nc(N3CC(C)OC(C)C3)c2cc1OC (stereo unspecified),-8.3*,i,i,0.67,i,i,.,.,.,.,i,i,TRPC4 sel inh 2=i;TRPC4 spec=-20%*;HEK293 MPD ctr 2-1=i;HEK293 MPD ctr-1=i
CC(C)c1ccc(NC(=O)c2ccc(NS(C)(=O)=O)cc2)cc1,i,i,i,-2.9,i,i,.,.,.,.,.,.,
CCNc1nc(N2CCCCC2)nc(-n2nnc(C(=O)OCC)c2C)n1,i,i,12*,1.7,i,i,i,i,112%*,80%*,i,68%*,
CCOc1ccccc1Oc1c(C)oc2cc(OC(=O)c3ccco3)ccc2c1=O,i,i,i,-0.54,i,i,.,.,.,.,.,.,
Cc1ccc(CNC(=O)COc2ccc(S(=O)(=O)N3CCCC3)cc2)cc1,i,i,i,-1.2,i,i,.,.,.,.,.,.,
Cc1onc(-c2c(F)cccc2Cl)c1C(=O)NC(=S)Nc1c(C)n(C)n(-c2ccccc2)c1=O,-9.2*,i,i,0.08,i,i,.,.,.,.,i,i,TRPC4 sel inh 2=i;TRPC4 spec=i;HEK293 MPD ctr 2-1=38%*;HEK293 MPD ctr-1=i
Oc1ccc(-c2nc3ccccc3s2)c(O)c1,-5.4*,i,i,-1.2,i,i,i,i,i,i,i,i,
CCN(CCCNc1ncnc2nc[nH]c12)c1cccc(C)c1,-6.3*,i,i,0.02,i,i,i,i,i,i,i,i,
CC1CCN(CCCNC(=O)c2nn(C)c3c2CS(=O)(=O)c2ccccc2-3)CC1,i,i,i,-0.92,i,i,.,.,.,.,.,.,

# High-throughput results from PubChem.
